# Screens: PubChem, several laboratories
# An excerpt weighted towards active compounds, which were near 3.4% of everything screened.
# beta cell repl – inducers of MIN6 beta-cell proliferation, primary screen, ATP luminescence, uHTS. MIN6 cells proliferation, ATPlite luminescence, 48 h; cells starved in 0.2% serum; 100% = growth in 10% serum. proliferation, % at 10 µM. 330,000 compounds, 0.29% hits. AID 2380, 2010;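 active means compounds whose signal lies at least 3.5 SD above the mean of all wells on their plate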;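 further: 0% = DMSO-treated cells in low-serum medium and 100% = 10% serum control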
# TMEM16A inh – TMEM16A chloride channel inhibitors, primary screen, cell-based, HTS; 310,000 compounds, 1.2% hits; AID 588511, 2011; Anoctamin-1 (Mus musculus), Q8BHY3; HEK293 TMEM16A/YFP iodide influx fluorescence, ionomycin; normalized B-score (activity score, 25-100; higher = stronger inhibition) at 10 µM;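 active means ratio plate-corrected score three or more library SD toward inhibition, starting fluorescence score within five deviations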;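 further: score derived from kinetic fluorescence span divided by baseline fluorescence per well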
# TMEM16A act – TMEM16A chloride channel activators or potentiators, primary screen, cell-based, HTS; Anoctamin-1 (Mus musculus), Q8BHY3; HEK293 TMEM16A/YFP-H148Q/I152L, iodide quench fluorescence; stronger effect = lower value; B-score at 10 µM; 340,000 compounds, 0.3% hits; AID 623877, 2012;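 active means fluorescence-ratio B-score plate-corrected deviation score at least 3 library SD below zero, with starting fluorescence score within 5 deviations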;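 further: channel opened by trigger with iodide after compound preincubation; score built on the fluorescence ratio of max minus min over baseline; more negative score means more quench and so TMEM16A activation or potentiation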
# MC4R antagonist – MC4R antagonists of cAMP signaling, primary screen, cell-based, TR-FRET, antagonist arm of biased-ligand search; inhibition, % at 6.5 µM; MC4R-expressing cells, MTII-stimulated cAMP, LANCE TR-FRET; Melanocortin receptor 4 (Homo sapiens), P32245; 360,000 compounds, 0.48% hits;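 active means inhibition above its plate's cutoff, the mean of tested wells on that plate plus 3 SD, cut at about 29% in these data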;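 further: 0% = Melanotan II alone and 100% = Melanotan II plus saturating MCL0020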
# Target sequence (P32245 whole entry, looked up): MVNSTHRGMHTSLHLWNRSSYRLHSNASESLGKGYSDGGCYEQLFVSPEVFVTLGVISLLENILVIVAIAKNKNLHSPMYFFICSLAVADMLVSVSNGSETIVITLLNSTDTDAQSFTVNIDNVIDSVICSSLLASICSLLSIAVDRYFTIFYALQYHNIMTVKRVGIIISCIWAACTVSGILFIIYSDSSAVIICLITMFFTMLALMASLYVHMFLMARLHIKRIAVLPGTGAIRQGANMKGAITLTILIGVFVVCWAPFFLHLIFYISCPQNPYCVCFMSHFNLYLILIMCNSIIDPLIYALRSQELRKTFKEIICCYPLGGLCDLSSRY
#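 System: U2OS-MC4R stable cell line; Technique: Eu-cAMP/anti-cAMP TR-FRET, emission 671 nm; Repeats: single well per compound; Also added: Melanotan II; Dosing: one concentration, 6.5 µM nominal; Schedule: 30-min compound, 1-h challenge, 1-h detection, room temperature.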
# HTR2A ag – mouse Htr2a agonists via beta-arrestin recruitment, primary screen, cell-based, luminescence. 5-hydroxytryptamine receptor 2A (Mus musculus), P35363. CHO-K1 mHTR2A beta-arrestin complementation; percent of 30 µM serotonin response. activation, % at 7.6 µM. 360,000 compounds, 0.66% hits. AID 624169, 2012;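 active means activation above a run cutoff, the mean activation of all tested compounds plus 3 SD, cut at about 14% in these data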;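 further: 0% = plate median of compound wells and 100% = 30 µM serotonin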
# MC4R ag barr – MC4R agonists recruiting beta-arrestin, primary screen, cell-based, luminescence, agonist arm of biased-ligand search; AID 540308, 2011; 360,000 compounds, 0.98% hits; U2OS MC4R beta-arrestin complementation; percent of melanotan II response, DMSO zero; Melanocortin receptor 4 (Homo sapiens), P32245; activation, % at 8.9 µM;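 active means activation above a per-plate cutoff, the mean activation of sample wells on that plate plus 3 SD, cut at about 8% in these data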
# cAMP nonselect – nonselective cAMP signaling inhibitors, parental cells, counter-screen for MC4R biased antagonist project, cell-based, TR-FRET, U2OS, forskolin, triplicate. 1,600 compounds, 26% hits. inhibition, % at 6.5 µM. LANCE TR-FRET. shares compounds with MC4R antagonist;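 active means mean inhibition over triplicates above the low-control well mean plus 3 SD, set per campaign, cut at about 13% in these data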;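 further: signal is single emission at 671 nm which falls as cellular cAMP rises; 0% = forskolin-stimulated wells and 100% = buffer without forskolin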
# MC4R antag conf – MC4R cAMP antagonists, retest, confirmation, cell-based, TR-FRET | shares compounds with MC4R antagonist | MC4R-expressing cells, MTII-stimulated cAMP | inhibition, % at 6.5 µM | 1,600 compounds, 27% hits | AID 602195, 2012; in the data active means inhibition above about 29%;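 further: 0% = agonist stimulated wells alone and 100% = agonist stimulated wells plus saturating reference antagonist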
# The depositor's hits bear a star; i = inactive; · = not tested or not shown.
SMILES,beta cell repl,TMEM16A inh,TMEM16A act,MC4R antagonist,HTR2A ag,MC4R ag barr,cAMP nonselect,MC4R antag conf
O=C(Cn1cc(C(=S)N2CCOCC2)c2ccccc21)N1CCOCC1,-1,i,i,15,3,1,·,·
O=C(NCc1ccccc1)c1cccc(COc2ccc3c(c2)CCC3)c1,0,i,i,6,-3,0,·,·
O=C(COC(=O)c1cnc(Cl)c(Cl)c1)NCCC1=CCCCC1,-5,i,i,38*,1,-2,28*,36*
COC(=O)c1ccc(C2C(Oc3ccc(OC)cc3)C(=O)N2CCc2ccc(OC)c(OC)c2)cc1 (centres undefined),-2,i,i,1,-2,6,·,·
COc1cc(OC)cc(C(=O)Nc2ccccc2-c2nnn(CC(=O)Nc3cc(C)on3)n2)c1,-2,i,i,30*,4,8.8*,6,14
O=S(=O)(c1cc(F)ccc1F)N1CCN(c2ncccn2)CC1,0,i,i,-1,6,-3,·,·
COc1ccccc1N(CC(=O)Nc1ccc2c(c1)OCCO2)S(=O)(=O)c1ccc(C)cc1,-3,i,i,26,1,2,·,·
O=C1CC(c2ccc(O)cc2)Oc2cc(O)cc(O)c21 (centres undefined),3,i,i,17,-5,0,·,·
COc1ccccc1-c1cc(SC)c(C#N)c(=O)o1,-3,i,i,50*,-1,-2,23*,38*
O=C(NCCOc1ccccc1Cl)c1ncn[nH]1,0,i,i,30*,2,0,-2,-9
Cc1cccc(-c2cc3nc(-c4ccccc4)cc(=O)n3[nH]2)c1,-6,i,i,7,-1,1,·,·
COc1ccccc1NC(=O)c1ccc(NC(=O)Cc2n[nH]c(=O)c3ccccc23)cc1,2,i,i,30*,0,2,5,1
C=CCn1c(C)cc(C(=O)COc2ccc(N(C)S(=O)(=O)c3ccc(NC(C)=O)cc3)cc2)c1C,-6,·,i,40*,7,2,-1,5
Clc1cc(-c2ccccc2)nc(-c2ccccc2)n1,-4,i,i,30*,1,-1,17*,29*
CCN(CC)P(=O)(Nc1cccc(C(F)(F)F)c1)c1ccc(N(C)C)cc1NC(=O)c1ccco1 (centres undefined),-6,i,i,35*,-1,1,5,10
Cc1cc(C)c(/C=N/n2c(C)cc(C)c(C#N)c2=O)c(C)c1,-4,i,i,29*,5,0,-1,-8
COC(=O)c1sc(N)c(C(=O)OC)c1COC(=O)CNS(=O)(=O)c1ccc(C)c(C)c1,0,i,i,32*,1,1,8,19
CC(C)[C@H](NC(=O)OC(C)(C)C)c1nnc(S(=O)(=O)Cc2c(F)cccc2Cl)o1,-6,i,i,64*,-4,-3,27*,34*
Cc1cccc(S(=O)(=O)C(C#N)c2nc3ccccc3nc2N2CCCC2)c1 (centres undefined),-6,i,i,3,3,-3,·,·
C1CCc2nnc(-c3nnc4n3CCCCC4)n2CC1,4,i,i,-2,4,1,·,·
N#C/C(=C\c1ccc[nH]1)Sc1nc2ccccc2s1,-1,i,i,2,1,1,·,·
CCOc1ccccc1N1CCN(C(=O)c2ccccc2SCC(=O)N2CCCC2)CC1,-4,i,i,13,-4,-1,·,·
COc1cccc(C2c3cc4c(cc3OC(N3CCOCC3)C2C)OCO4)c1O (centres undefined),·,·,i,1,-5,-1,·,·
Cc1c(C(=O)NCc2ccc(F)cc2)oc2ccc(S(=O)(=O)N3CCOCC3)cc12,0,i,i,32*,4,2,-1,-1
O=C1NC[C@H](c2ccccc2)OC(=O)[C@H](Cc2ccc(F)cc2)C/C=C\C[C@H]1CC(=O)N(CCO)Cc1ccccc1,-4,·,i,39*,7,1,-2,-6
SMILES,beta cell repl,TMEM16A inh,TMEM16A act,MC4R antagonist,HTR2A ag,MC4R ag barr,cAMP nonselect,MC4R antag conf
Cc1onc(-c2ccccc2Cl)c1C(=O)NNC(=O)c1nn(C)cc1Cl,-2,i,i,36*,0,0,-3,-13
CCOC(=O)CCC(NC(=O)c1ccccc1C(=O)NC(CCC(=O)OCC)C(=O)OCC)C(=O)OCC (centres undefined),2,i,i,29*,2,0,6,3
COC1=CC(=O)OC(c2cccc(Cl)c2)C1 (centres undefined),·,·,·,·,3,·,·,·
CCOC(=O)C(C)(C)N(Cc1cccc(C)c1)S(=O)(=O)c1ccc(Cl)c([N+](=O)[O-])c1,-3,i,i,54*,1,1,26*,63*
Cc1ccc2nc(-c3ccc(NC(=O)C(C)Sc4nncs4)cc3)sc2c1 (centres undefined),-3,i,i,43*,4,3,2,18
CCCCCCCCCCCCCCCCn1cc[n+](CC(C)=O)c1,·,·,i,29*,-2,16*,3,33*
CC(C)C(=O)N1CCC2(CC1)Oc1ccc(Cl)cc1C(=O)C21CC(c2ccccc2)=NO1 (centres undefined),-8,i,i,29*,0,-2,2,14
O=C(/C=C/c1ccc(S(=O)(=O)NCc2ccco2)cc1)N1CCN(c2ccccc2)CC1,-1,i,i,31*,-3,1,1,-4
CN(C)C(CNC(=O)c1cc(-c2ccco2)nc2ccccc12)c1ccccc1 (centres undefined),0,·,i,11,2,-2,·,·
Cc1c(Br)c([N+](=O)[O-])nn1CC(=O)N1CCc2ccccc21,1,i,i,30*,-2,0,-1,4
Cc1ccccc1NP(=O)(c1ccccc1)c1nc2ccccc2s1 (centres undefined),3,i,i,12,-4,-1,·,·
COc1cc(/C=C(\C#N)C(=O)Nc2cccc(C(=O)O)c2)ccc1OCc1ccc(F)cc1,0,i,i,25,-19,2,·,·
O=C(c1ccc(Cl)cc1)c1cnc(-c2ccccc2)s1,·,·,i,4,1,-2,·,·
C[C@H]1CN([C@@H](C)CO)S(=O)(=O)c2ccc(/C=C/c3ccccc3)cc2O[C@H]1CN(C)C(=O)NC1CCCCC1,·,·,·,6,1,-1,·,·
Cc1cc(N2CCCC2=O)ccc1S(=O)(=O)Nc1c(C)nn(C)c1C,-1,i,i,34*,1,0,1,12
